Measurements taken from ChEMBL document CHEMBL4616666, “Discovery of SHP2-D26 as a First, Potent, and Effective PROTAC Degrader of SHP2 Protein” (J Med Chem, 2020).

Legend:
[1] = tested on: KYSE-520 cell line; assay: Growth inhibition of human KYSE520 cells measured after 4 days by WST8 assay; details: KYSE-520, 96 h
[2] = tested on: MV4-11; assay: Growth inhibition of human MV4-11 cells measured after 4 days by WST8 assay; details: MV4-11, 96 h
[3] = molecular target: T1, von Hippel-Lindau disease tumor suppressor/Tyrosine-protein phosphatase non-receptor type 11 (Homo sapiens, UniProt Q06124+P40337); assay: Protac activity at VHL1/SHP2 in human KYSE520 cells assessed as induction of SHP2 degradation at 0.1 uM measured after 6 hrs by Western blot analysis relative to control; format: cell-based
Procedure, shortened: (§1)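 KYSE520 cells in RPMI 1640 + 10% FBS, 37 °C, 5% CO2, were exposed to degrader for 6 h. SHP2 was measured by Western blot and densitometry, with background-subtracted band normalized to net GAPDH band. Values are the average of three independent experiments.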

[4] = molecular target: T1, von Hippel-Lindau disease tumor suppressor/Tyrosine-protein phosphatase non-receptor type 11; assay: Protac activity at VHL1/SHP2 in human KYSE520 cells assessed as induction of SHP2 degradation at 1 uM measured after 6 hrs by Western blot analysis relative to control; format: cell-based; procedure, shortened: as §1
[5] = molecular target: T1, von Hippel-Lindau disease tumor suppressor/Tyrosine-protein phosphatase non-receptor type 11; assay: Protac activity at VHL1/SHP2 in human MV4-11 cells assessed as induction of SHP2 degradation at 0.1 uM measured after 24 hrs by Western blot analysis relative to control; format: cell-based
Procedure, shortened: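 MV4;11 cells in IMDM + 10% FBS were exposed to degrader for 24 h. SHP2 was quantified by Western blot densitometry, with background-subtracted band divided by net GAPDH loading-control band. Average of three independent experiments.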

T1 sequence (P40337 whole entry partner): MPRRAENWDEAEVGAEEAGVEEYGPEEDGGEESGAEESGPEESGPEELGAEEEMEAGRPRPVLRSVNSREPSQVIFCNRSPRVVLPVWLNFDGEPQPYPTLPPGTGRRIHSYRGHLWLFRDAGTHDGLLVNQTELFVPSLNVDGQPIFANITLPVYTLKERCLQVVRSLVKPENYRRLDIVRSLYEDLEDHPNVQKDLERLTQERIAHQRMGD
T1 sequence (Q06124 2-593 limits assumed): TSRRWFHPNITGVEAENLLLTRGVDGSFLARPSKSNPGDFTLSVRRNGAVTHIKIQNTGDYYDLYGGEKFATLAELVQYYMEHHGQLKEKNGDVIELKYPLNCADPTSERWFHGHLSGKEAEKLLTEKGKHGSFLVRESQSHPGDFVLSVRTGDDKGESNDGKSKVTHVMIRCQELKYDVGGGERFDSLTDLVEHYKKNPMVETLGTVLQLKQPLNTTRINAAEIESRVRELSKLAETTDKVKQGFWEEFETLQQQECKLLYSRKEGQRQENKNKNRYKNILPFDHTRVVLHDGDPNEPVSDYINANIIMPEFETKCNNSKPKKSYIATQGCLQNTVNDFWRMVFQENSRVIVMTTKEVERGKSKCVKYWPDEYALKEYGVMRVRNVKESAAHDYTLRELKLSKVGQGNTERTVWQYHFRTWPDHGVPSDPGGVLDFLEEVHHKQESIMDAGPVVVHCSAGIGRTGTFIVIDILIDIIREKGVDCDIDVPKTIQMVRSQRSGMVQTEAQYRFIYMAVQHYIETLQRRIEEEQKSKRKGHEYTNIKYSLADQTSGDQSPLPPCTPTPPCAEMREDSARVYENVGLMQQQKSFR

Row | Compound | Activity [3] | Activity [4] | Activity [5] | IC50 [1] | IC50 [2]
1 | CC1(N)CCN(c2cnc(-c3cccc(Cl)c3Cl)c(N)n2)CC1 | – | – | – | 18.2 µM | 1 µM
2 | CC(=O)Nc1cccc(Sc2ncc(N3CCC(C)(N)CC3)nc2N)c1Cl | – | – | – | 39.4 µM | 6.6 µM
3 | Cc1ncsc1-c1ccc([C@H](C)NC(=O)[C@@H]2C[C@@H](O)CN2C(=O)[C@@H](NC(=O)CCCCCCCCCCCNC(=O)CCC(=O)Nc2cccc(Sc3ncc(N4CCC(C)(N)CC4)nc3N)c2Cl)C(C)(C)C)cc1 | > 95% | > 95% | – | – | –
4 | Cc1ncsc1-c1ccc([C@H](C)NC(=O)[C@@H]2C[C@@H](O)CN2C(=O)[C@@H](NC(=O)CCCCCCCOc2ccc(NC(=O)CCC(=O)Nc3cccc(Sc4ncc(N5CCC(C)(N)CC5)nc4N)c3Cl)cc2)C(C)(C)C)cc1 | > 95% | > 95% | > 95% | – | –
5 | Cc1ncsc1-c1ccc([C@H](C)NC(=O)[C@@H]2C[C@@H](O)CN2C(=O)[C@@H](NC(=O)CCNC(=O)CC(=O)Nc2cccc(Sc3ncc(N4CCC(C)(N)CC4)nc3N)c2Cl)C(C)(C)C)cc1 | 4% | 0% | – | – | –
6 | Cc1ncsc1-c1ccc([C@H](C)NC(=O)[C@@H]2C[C@@H](O)CN2C(=O)[C@@H](NC(=O)CCCCCCCCCCCNC(=O)CCCC(=O)Nc2cccc(Sc3ncc(N4CCC(C)(N)CC4)nc3N)c2Cl)C(C)(C)C)cc1 (single isomer, unassigned) | > 95% | > 95% | – | – | –
7 | Cc1ncsc1-c1ccc([C@H](C)NC(=O)[C@@H]2C[C@@H](O)CN2C(=O)[C@@H](NC(=O)CCCCCCCCNC(=O)CC(=O)Nc2cccc(Sc3ncc(N4CCC(C)(N)CC4)nc3N)c2Cl)C(C)(C)C)cc1 (single isomer, unassigned) | 81% | 80% | – | – | –
8 | Cc1ncsc1-c1ccc([C@H](C)NC(=O)[C@@H]2C[C@@H](O)CN2C(=O)[C@@H](NC(=O)CCCCCCCNC(=O)CC(=O)Nc2cccc(Sc3ncc(N4CCC(C)(N)CC4)nc3N)c2Cl)C(C)(C)C)cc1 (single isomer, unassigned) | 20% | 14% | – | – | –
9 | Cc1ncsc1-c1ccc([C@H](C)NC(=O)[C@@H]2C[C@@H](O)CN2C(=O)[C@@H](NC(=O)CCCCCCNC(=O)CC(=O)Nc2cccc(Sc3ncc(N4CCC(C)(N)CC4)nc3N)c2Cl)C(C)(C)C)cc1 (single isomer, unassigned) | 0% | 0% | – | – | –
10 | Cc1ncsc1-c1ccc([C@H](C)NC(=O)[C@@H]2C[C@@H](O)CN2C(=O)[C@@H](NC(=O)CCCCCNC(=O)CC(=O)Nc2cccc(Sc3ncc(N4CCC(C)(N)CC4)nc3N)c2Cl)C(C)(C)C)cc1 (single isomer, unassigned) | 0% | 3% | – | – | –
11 | Cc1ncsc1-c1ccc([C@H](C)NC(=O)[C@@H]2C[C@@H](O)CN2C(=O)[C@@H](NC(=O)CCCCNC(=O)CC(=O)Nc2cccc(Sc3ncc(N4CCC(C)(N)CC4)nc3N)c2Cl)C(C)(C)C)cc1 (single isomer, unassigned) | 13% | 6% | – | – | –
12 | Cc1ncsc1-c1ccc([C@H](C)NC(=O)[C@@H]2C[C@@H](O)CN2C(=O)[C@@H](NC(=O)CCCNC(=O)CC(=O)Nc2cccc(Sc3ncc(N4CCC(C)(N)CC4)nc3N)c2Cl)C(C)(C)C)cc1 (single isomer, unassigned) | 9% | 7% | – | – | –
13 | Cc1ncsc1-c1ccc([C@H](C)NC(=O)[C@@H]2C[C@@H](O)CN2C(=O)[C@@H](NC(=O)CCOCCOCCOCCNC(=O)CCC(=O)Nc2cccc(Sc3ncc(N4CCC(C)(N)CC4)nc3N)c2Cl)C(C)(C)C)cc1 (single isomer, unassigned) | 32% | 87% | 85% | – | –
14 | Cc1ncsc1-c1ccc([C@H](C)NC(=O)[C@@H]2C[C@@H](O)CN2C(=O)[C@@H](NC(=O)COCCOCCOCCNC(=O)CCC(=O)Nc2cccc(Sc3ncc(N4CCC(C)(N)CC4)nc3N)c2Cl)C(C)(C)C)cc1 (single isomer, unassigned) | 80% | > 95% | > 95% | – | –
15 | Cc1ncsc1-c1ccc([C@H](C)NC(=O)[C@@H]2C[C@@H](O)CN2C(=O)[C@@H](NC(=O)COCCOCCOCCOCCNC(=O)CCC(=O)Nc2cccc(Sc3ncc(N4CCC(C)(N)CC4)nc3N)c2Cl)C(C)(C)C)cc1 (single isomer, unassigned) | 53% | > 95% | 95% | – | –

Second part, led by results:

Row | Activity [3] | Activity [4] | Activity [5] | Compound | IC50 [1] | IC50 [2]
16 | > 95% | > 95% | – | Cc1ncsc1-c1ccc([C@H](C)NC(=O)[C@@H]2C[C@@H](O)CN2C(=O)[C@@H](NC(=O)CCCCCCCCCCNC(=O)CCC(=O)Nc2cccc(Sc3ncc(N4CCC(C)(N)CC4)nc3N)c2Cl)C(C)(C)C)cc1 | – | –
17 | 62% | 90% | 8% | Cc1ncsc1-c1ccc([C@H](C)NC(=O)[C@@H]2C[C@@H](O)CN2C(=O)[C@@H](NC(=O)CCCCCCCCCCCCCCC(=O)Nc2cccc(Sc3ncc(N4CCC(C)(N)CC4)nc3N)c2Cl)C(C)(C)C)cc1 (single isomer, unassigned) | – | –
18 | 80% | > 95% | 6% | Cc1ncsc1-c1ccc([C@H](C)NC(=O)[C@@H]2C[C@@H](O)CN2C(=O)[C@@H](NC(=O)CCCCCCCCCCCN2CCN(CC(=O)Nc3cccc(Sc4ncc(N5CCC(C)(N)CC5)nc4N)c3Cl)CC2)C(C)(C)C)cc1 (single isomer, unassigned) | – | –
19 | > 95% | 93% | – | Cc1ncsc1-c1ccc([C@H](C)NC(=O)[C@@H]2C[C@@H](O)CN2C(=O)[C@@H](NC(=O)CCCCCCCCCCCNC(=O)CC(=O)Nc2cccc(Sc3ncc(N4CCC(C)(N)CC4)nc3N)c2Cl)C(C)(C)C)cc1 (single isomer, unassigned) | – | –
20 | 85% | > 95% | 47% | Cc1ncsc1-c1ccc([C@H](C)NC(=O)[C@@H]2C[C@@H](O)CN2C(=O)[C@@H](NC(=O)CCCCCCCCCCN2CCN(CC(=O)Nc3cccc(Sc4ncc(N5CCC(C)(N)CC5)nc4N)c3Cl)CC2)C(C)(C)C)cc1 (single isomer, unassigned) | – | –
21 | > 95% | > 95% | – | Cc1ncsc1-c1ccc([C@H](C)NC(=O)[C@@H]2C[C@@H](O)CN2C(=O)[C@@H](NC(=O)CCCCCCCCCCNC(=O)CC(=O)Nc2cccc(Sc3ncc(N4CCC(C)(N)CC4)nc3N)c2Cl)C(C)(C)C)cc1 (single isomer, unassigned) | – | –
22 | > 95% | > 95% | > 95% | Cc1ncsc1-c1ccc([C@H](C)NC(=O)[C@@H]2C[C@@H](O)CN2C(=O)[C@@H](NC(=O)CCCCCCCCCN2CCN(C(=O)CCC(=O)Nc3cccc(Sc4ncc(N5CCC(C)(N)CC5)nc4N)c3Cl)CC2)C(C)(C)C)cc1 (single isomer, unassigned) | – | –
23 | > 95% | > 95% | – | Cc1ncsc1-c1ccc([C@H](C)NC(=O)[C@@H]2C[C@@H](O)CN2C(=O)[C@@H](NC(=O)CCCCCCCCCNC(=O)CC(=O)Nc2cccc(Sc3ncc(N4CCC(C)(N)CC4)nc3N)c2Cl)C(C)(C)C)cc1 (single isomer, unassigned) | – | –
24 | 0% | 82% | 9% | Cc1ncsc1-c1ccc([C@H](C)NC(=O)[C@@H]2C[C@@H](O)CN2C(=O)[C@@H](NC(=O)CCCCN2CCN(CCCCNC(=O)CCC(=O)Nc3cccc(Sc4ncc(N5CCC(C)(N)CC5)nc4N)c3Cl)CC2)C(C)(C)C)cc1 (single isomer, unassigned) | – | –
